These results are taken from PubChem BioAssay.

Unmarked numbers belong to inactive results. Results filed as inconclusive are left out. Active and inactive are the calls of the source.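 The calls were made as follows, unless noted: active = inhibition over a set limit, the all-compound mean plus 3 SD, in both replicate runs; inconclusive = over that limit in just one replicate run; inactive = at or under that limit in both runs.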

Test [1] is described as follows: S. cerevisiae growth inhibition in permissive medium (OD615), pilot counter-assay for S. cerevisiae lifespan shortening project, permissive growth control (AID 705;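 active = growth inhibition above 25% in both replicates, a cutoff set 3 SD above the mean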). The settings on record: OD615, 24 h, at 10 µM, active compounds read high. The essentials:
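System: S. cerevisiae with engineered DeaD lifespan system / Measured by: absorbance (optical density) at 615 nm / Read-out: reduction in yeast growth (OD615) / Times: 4 h cell pre-growth, 24 h exposure at 30 °C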

Test [2] is described as follows: S. cerevisiae growth inhibition in restrictive medium, OD615, pilot screen, restrictive growth control, yeast lifespan reduction project (AID 706;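 active = growth inhibition above a set limit, 3 SD over mean compound inhibition, in both replicates, cut at about 43% in these data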;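 also: modified DeaD lifespan yeast strain shifted to restrictive glucose medium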). The settings on record: OD615, 48 h, at 10 µM, active compounds read high. The essentials: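 System: Engineered S. cerevisiae DeaD strain | Buffer or medium: Glucose-based CSMM-D restrictive medium | Schedule: 4 h pre-incubation, 48 h exposure at 30 °C | Technique: Optical density at 615 nm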

The nature of test [3]: doxorubicin toxicity protection in MRP-1 cells – H69AR cells, CellTiter-Glo, duplicate, MRP-1 activator project, pilot screen (AID 807;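 active = viability increase at or above a cutoff of the median across tested compounds plus 3 SD, cut at about 8.5% in these data, passing the limit was not always enough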;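 also: compound pretreatment 18-22 h then 72 h combined with doxorubicin; 0% = doxorubicin alone and 100% = vehicle without doxorubicin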). The settings on record: H69AR viability with doxorubicin, CellTiter-Glo luminescence; at 10 µM; active compounds read high.
Test [4] in a line: viability of HCT116 without oncogenic beta-catenin – human colon tumor cells, pilot screen (AID 823;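 active = cell viability at or below a set limit in both duplicate runs, the limit being the all-compound median minus 4 SD, cut at about 23% in these data, passing the limit was not always enough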;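 also: 0% = wells killed by 20 µM Hyamine and 100% = untreated DMSO cell wells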). The settings on record: HCT116 beta-catenin knockout viability, CellTiter-Glo, 60 h; at 10 µM; active compounds read low. (Cellular ATP, detected with luciferase, serves as a proxy for viable cell number.)
Test [5] is described as follows: viability of PTEN-null HCT116 cells – cell-based, HCT116 clonal line, CellTiter-Glo, pilot screen (AID 824;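 active = viability at or below 27.92% in each of two runs, the all-compound median minus 4 SD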;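 also: 0% = 20 µM Hyamine control and 100% = vehicle cell control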). The settings on record: HCT116 PTEN-deleted viability, 60 h, at 10 µM, active compounds read low.
The nature of test [6]: RAM pathway blockade in budding yeast – dse1pr::URA3 reporter, 5-FOA selection, pilot screen (AID 869).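 Also: 0% = DMSO wells with no growth and 100% = 10 µM 1-NA-PP1 with full growth; RAM network block rescues cells from 5-FOA so hits raise OD615 growth.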 The settings on record: S. cerevisiae dse1pr::URA3 5-FOA growth, OD615, 2 d; at 10 µM; active compounds read high; strain carries analog-sensitive mutant Cbk1 kinase.
Test [7] is described as follows: RAM signaling pathway blockade in yeast – S. cerevisiae, Pdr1DBD-CYC8 efflux-inhibited sensitized strain, primary screen (AID 1298;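 active = RAM network inhibition above 8.4% in each of two replicates, 3 SD over the compound average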;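 also: 0% = DMSO untreated cells without growth and 100% = 10 µM 1-NA-PP1 full growth; higher means more yeast growth rescued from 5-FOA killing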). The settings on record: S. cerevisiae cbk1-as DSE1-URA3 strain, 5-FOA growth OD615, 2 d; at 50 µM; active compounds read high.

Usually viability stands for a read-out of living cells in per cent, often relative to untreated cells. In general, inhibition refers to the drop in the measured response relative to a control, in per cent.

Regarding `Cc1oc2c(c(=O)c1C)C(=O)CC(c1ccccc1)C2` (stereo unspecified), the growth inhibition is -10.3% in test [1] and -15.9% in test [2]. Moreover, the viability increase in test [3] was -3.41%. The viability was 88.5% in test [4] and 91% in test [5]. Moreover, the inhibition in test [6] is 0.115%. In addition, in test [7], the RAM network inhibition is -1.15%.
`CCCOc1ccc(C(=O)NCCC(=O)NCCCC(=O)OCC)cc1`: the growth inhibition is -14.6% in test [1] and -20.7% in test [2]. Further, in test [3], the viability increase was 0.2%. Besides, the viability in test [4] was 91.8%; in test [5], 104%. The inhibition in test [6] is 1.34%. For the same compound, in test [7], the RAM network inhibition was 0.47%.
As to `Clc1ccc(CCNc2ncnc3nc[nH]c23)cc1`, the growth inhibition was 12.7% in test [1] and 48.5% (active) in test [2]. Also, the viability increase in test [3] was 0.89%. In addition, the viability in test [4] was 74.7%; in test [5], 77%. Also, in test [6], the inhibition was -0.895%. The RAM network inhibition in test [7] was 2.97%.
With `Cc1csc2nc(CNC(=O)C3CCCCC3)cn12`, the growth inhibition in test [1] was -16.4%; in test [2] it was -13.2%. For the same compound, the viability increase in test [3] is -3.04%. The viability was 105% in test [4] and 97.2% in test [5]. Besides, the inhibition in test [6] was 0.93%. Further, in test [7], the RAM network inhibition is 0.53%.
Consider `COc1ccc(-c2nc3n(n2)C(c2ccccc2Cl)C(C(N)=O)=C(C)N3)cc1` (stereo unspecified), for which the growth inhibition in test [1] was -14.2%; in test [2] it was 0.71%. Also, the viability increase in test [3] was -0.48%. The values for the viability in test [4] and in test [5] were 96.9% and 96.2%, respectively. Also, in test [6], the inhibition was 1.66%. The RAM network inhibition in test [7] is -1.36%.
On to `C=C(C)Cn1c(COc2ccccc2)nnc1SCC(=O)O`, for which the growth inhibition is -9.65% in test [1] and -7.02% in test [2]. The viability increase in test [3] is -4.09%. The figures for the viability in test [4] and in test [5] were 89.7% and 90.6%, respectively. For the same compound, the inhibition in test [6] was 0.3%. Moreover, the RAM network inhibition in test [7] is 0.88%.
For `CC1=C(C#N)C(c2cccnc2)C2=C(CC(C)(C)CC2=O)N1` (stereo unspecified), the figures for the growth inhibition in test [1] and in test [2] were 1.49% and -0.735%, respectively. Moreover, the viability increase in test [3] is -2.91%. In addition, the viability in test [4] is 94.2%; in test [5], 99.6%. In addition, the inhibition in test [6] is 1.09%. Further, the RAM network inhibition in test [7] was 3.92%.
Turning to `O=C(CSc1cn(CCNC(=O)c2cccs2)c2ccccc12)NCC1CCCO1` (stereo unspecified), the values for the growth inhibition in test [1] and in test [2] were -13.8% and -23.4%, respectively. For the same compound, the viability increase in test [3] is 0.16%. Moreover, the viability in test [4] is 96.2%; in test [5] it was 96.1%. Further, in test [6], the inhibition is 1.61%. For the same compound, the RAM network inhibition in test [7] was 1.6%.
As to `COCCCNC(=O)COc1cc(C)c(Cl)c(C)c1`, the values for the growth inhibition in test [1] and in test [2] were -3.79% and -2.48%, respectively. The viability increase in test [3] was -1.76%. The viability in test [4] was 95.5%; in test [5], 96.3%. Further, in test [6], the inhibition was -0.185%. Also, the RAM network inhibition in test [7] is 1.45%.
`CCn1c(=O)cc(O)c2ccccc21`: the figures for the growth inhibition in test [1] and in test [2] were 1.77% and -10.1%, respectively. For the same compound, the viability increase in test [3] was -1.68%. Further, the viability is 99% in test [4] and 94% in test [5]. Moreover, the inhibition in test [6] is 2.01%. Besides, in test [7], the RAM network inhibition was 1.28%.
Turning to `O=C(NO)c1ccc(C(=O)N(C2CCCCC2)C2CCCCC2)cc1`, the growth inhibition in test [1] is -0.05%; in test [2] it was 5.84%. Moreover, in test [3], the viability increase was -5.78%. For the same compound, the values for the viability in test [4] and in test [5] were 17.2% (active) and 36.1%, respectively. Further, the inhibition in test [6] is 0.64%. Moreover, in test [7], the RAM network inhibition was -1.08%.
Consider `CC(C)CC1(C(=O)O)NC(c2ccccc2O)C2C(=O)N(C(C)C)C(=O)C21` (stereo unspecified), for which the growth inhibition in test [1] is 3.45%; in test [2] it was 3.48%. Besides, the viability increase in test [3] is -0.07%. Moreover, the figures for the viability in test [4] and in test [5] were 102% and 99.3%, respectively. Moreover, the inhibition in test [6] is 1.27%. In addition, the RAM network inhibition in test [7] was 3.59%.
As for `CCOC(=O)NCc1ccc(CNC(=O)OCC)cc1`, the results for the growth inhibition in test [1] and in test [2] were -9.67% and 4.35%, respectively. The viability increase in test [3] was -1.96%. The values for the viability in test [4] and in test [5] were 97.1% and 90%, respectively. Further, the inhibition in test [6] is 0.81%. Further, the RAM network inhibition in test [7] was 0.57%.
In the case of `CCC1Oc2ccc(C)cc2N(CC(=O)NCCc2ccc(OC)c(OC)c2)C1=O` (stereo unspecified), the values for the growth inhibition in test [1] and in test [2] were -6.91% and 3.82%, respectively. Also, the viability increase in test [3] is -0.77%. For the same compound, the results for the viability in test [4] and in test [5] were 95.2% and 92.4%, respectively. Further, the inhibition in test [6] was 1.23%. Further, the RAM network inhibition in test [7] is -0.46%.
With `C=C(C)CSc1nnc(-c2cccc(Cl)c2)n1N`, the values for the growth inhibition in test [1] and in test [2] were 3.94% and 14.4%, respectively. The viability increase in test [3] is 0.23%. Further, the viability is 95.9% in test [4] and 91.5% in test [5]. Also, the inhibition in test [6] was 1.77%. Also, in test [7], the RAM network inhibition is -0.48%.
As for `CC(C)COC(=O)c1ccc(NC(=O)C2C3CCC(C3)C2C(=O)O)cc1` (stereo unspecified), the growth inhibition in test [1] was -7.04%; in test [2], -5.98%. Moreover, in test [3], the viability increase was 0.09%. Besides, the results for the viability in test [4] and in test [5] were 87.4% and 90%, respectively. For the same compound, the inhibition in test [6] was 0.68%. For the same compound, the RAM network inhibition in test [7] is 0.37%.
Take `Cc1nc2sc(C(c3ccc(Cl)cc3)N3CCN(CCO)CC3)c(O)n2n1` (stereo unspecified): the growth inhibition in test [1] is 7.67%; in test [2], 4.92%. Also, the viability increase in test [3] was -2.42%. Moreover, the viability in test [4] was 97%; in test [5], 90.2%. In test [6], the inhibition is 1.82%. The RAM network inhibition in test [7] is 1.58%.
As for `CCn1c(C(C)NC(=O)c2cccs2)nc2ccccc21` (stereo unspecified), the growth inhibition in test [1] is -1.68%; in test [2], -9.03%. In addition, in test [3], the viability increase is -1.68%. For the same compound, the viability in test [4] is 103%; in test [5] it was 91.9%. Moreover, the inhibition in test [6] is 1.33%. The RAM network inhibition in test [7] is 6.3%.
